The nature of data set [1]: Half life in PBS at 1 uM by LC-MS/MS analysis. The format is physicochemical. Summed up:
(§1)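 Samples were incubated in phosphate buffer or human plasma and analysed by LC-MS/MS in product ion scan mode. Analyte concentration was monitored over incubation time. The slope of ln(concentration) versus time gave the first-order degradation rate constant k, and t1/2 was calculated from k. Ketoprofen ethyl ester served as a reference to confirm that the plasma batch was enzymatically active.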

Data set [2] can be described thus: Half life in human plasma at 1 uM by LC-MS/MS analysis. Format: ADME, cell-free. Summed up:
as §1

Data set [3] is described as follows: Drug degradation in human plasma at 1 uM measured upto 120 mins by LC-MS/MS analysis. The format is ADME, cell-free. The settings on record: 2 h. Summed up: as §1
Data set [4] deals with T1, ATP-dependent translocase ABCB1 (Homo sapiens, UniProt P08183). In words: Inhibition of P-gp in human K562/DOX cells assessed as drug level causing 50% increase in nuclear pirarubicin concentration incubated for 30 mins by spectroflurometry. The format is cell-based. The settings on record: read-out: I0.5. Summed up:
(§2)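 Pirarubicin uptake into nuclei was measured in P-gp-overexpressing, doxorubicin-resistant K562/DOX cells. [I]0.5 is the modulator concentration giving a half-maximal increase (α = 0.5) in nuclear pirarubicin concentration. αmax is the maximum increase obtainable in resistant cells. Mean ± SE of three independent experiments.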

Data set [5] addresses T1, ATP-dependent translocase ABCB1. In words: Inhibition of P-gp in human K562/DOX cells assessed as drug level causing maximum increase in nuclear pirarubicin concentration incubated for 30 mins by spectroflurometry relative to control. Format: cell-based. The conditions noted are these: 0.5 h. Summed up: as §2
For data set [6] the target is unchanged. In words: Inhibition of P-glycoprotein (unknown origin) in MDCK-MDR1 assessed as reduction of ATP consumption pre-incubated for 2 hrs followed by substrate addition shaken for 5 mins by luminescence assay. Format: cell-based. The settings on record: mdck-mdr1, 5 min.
Data set [7] shares this target. Kind of data set: Inhibition of P-glycoprotein (unknown origin) in MDCK-MDR1 assessed as inhibtion of calcein-AM transport incubated for 30 mins by fluorescence assay. The format is cell-based.
Data set [8] concerns the target T2, Broad substrate specificity ATP-binding cassette transporter ABCG2 (Homo sapiens, UniProt Q9UNQ0).
T2 sequence (Q9UNQ0 whole entry): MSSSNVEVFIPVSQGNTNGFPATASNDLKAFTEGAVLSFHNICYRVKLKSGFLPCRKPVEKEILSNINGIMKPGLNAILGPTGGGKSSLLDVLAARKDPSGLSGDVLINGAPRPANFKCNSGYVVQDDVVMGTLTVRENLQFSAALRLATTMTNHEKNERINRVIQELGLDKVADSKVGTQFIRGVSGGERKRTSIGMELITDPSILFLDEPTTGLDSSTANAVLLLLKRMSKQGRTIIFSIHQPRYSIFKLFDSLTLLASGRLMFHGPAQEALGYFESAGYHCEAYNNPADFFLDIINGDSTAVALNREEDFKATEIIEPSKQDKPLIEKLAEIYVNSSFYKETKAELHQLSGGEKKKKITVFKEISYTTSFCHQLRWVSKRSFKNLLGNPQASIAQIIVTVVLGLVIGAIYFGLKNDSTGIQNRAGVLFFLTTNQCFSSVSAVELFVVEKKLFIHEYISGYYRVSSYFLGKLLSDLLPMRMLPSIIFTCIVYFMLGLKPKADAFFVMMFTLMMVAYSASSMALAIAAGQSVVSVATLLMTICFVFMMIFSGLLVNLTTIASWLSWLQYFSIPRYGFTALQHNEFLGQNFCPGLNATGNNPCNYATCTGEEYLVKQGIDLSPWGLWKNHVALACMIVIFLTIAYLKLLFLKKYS
In words: Inhibition of BCRP (unknown origin) in MDCK-BCRP assessed as inhibtion of hoechst 33342 transport incubated for 30 mins by fluorescence assay.

In data set [9] the target is T1, ATP-dependent translocase ABCB1. In words: Inhibition of P-glycoprotein-mediated Rhodamine-123 efflux in human K562 cells assessed as Rhodamine-123 accumulation at 1 uM preincubated for 15 mins followed by Rhodamine-123 addition measured after 30 mins by flow cytometry. The settings on record: k562, 0.5 h. Format: cell-based.

Each structure is given as a SMILES string. Where only a bound is given, the exact number is not on record here.

Usually half-life stands for the time needed for the level to fall by half in the phase considered. A higher half-life goes with slow loss. In general, EC50 refers to the concentration that produces a half-maximal response.

T1 sequence (P08183 whole entry): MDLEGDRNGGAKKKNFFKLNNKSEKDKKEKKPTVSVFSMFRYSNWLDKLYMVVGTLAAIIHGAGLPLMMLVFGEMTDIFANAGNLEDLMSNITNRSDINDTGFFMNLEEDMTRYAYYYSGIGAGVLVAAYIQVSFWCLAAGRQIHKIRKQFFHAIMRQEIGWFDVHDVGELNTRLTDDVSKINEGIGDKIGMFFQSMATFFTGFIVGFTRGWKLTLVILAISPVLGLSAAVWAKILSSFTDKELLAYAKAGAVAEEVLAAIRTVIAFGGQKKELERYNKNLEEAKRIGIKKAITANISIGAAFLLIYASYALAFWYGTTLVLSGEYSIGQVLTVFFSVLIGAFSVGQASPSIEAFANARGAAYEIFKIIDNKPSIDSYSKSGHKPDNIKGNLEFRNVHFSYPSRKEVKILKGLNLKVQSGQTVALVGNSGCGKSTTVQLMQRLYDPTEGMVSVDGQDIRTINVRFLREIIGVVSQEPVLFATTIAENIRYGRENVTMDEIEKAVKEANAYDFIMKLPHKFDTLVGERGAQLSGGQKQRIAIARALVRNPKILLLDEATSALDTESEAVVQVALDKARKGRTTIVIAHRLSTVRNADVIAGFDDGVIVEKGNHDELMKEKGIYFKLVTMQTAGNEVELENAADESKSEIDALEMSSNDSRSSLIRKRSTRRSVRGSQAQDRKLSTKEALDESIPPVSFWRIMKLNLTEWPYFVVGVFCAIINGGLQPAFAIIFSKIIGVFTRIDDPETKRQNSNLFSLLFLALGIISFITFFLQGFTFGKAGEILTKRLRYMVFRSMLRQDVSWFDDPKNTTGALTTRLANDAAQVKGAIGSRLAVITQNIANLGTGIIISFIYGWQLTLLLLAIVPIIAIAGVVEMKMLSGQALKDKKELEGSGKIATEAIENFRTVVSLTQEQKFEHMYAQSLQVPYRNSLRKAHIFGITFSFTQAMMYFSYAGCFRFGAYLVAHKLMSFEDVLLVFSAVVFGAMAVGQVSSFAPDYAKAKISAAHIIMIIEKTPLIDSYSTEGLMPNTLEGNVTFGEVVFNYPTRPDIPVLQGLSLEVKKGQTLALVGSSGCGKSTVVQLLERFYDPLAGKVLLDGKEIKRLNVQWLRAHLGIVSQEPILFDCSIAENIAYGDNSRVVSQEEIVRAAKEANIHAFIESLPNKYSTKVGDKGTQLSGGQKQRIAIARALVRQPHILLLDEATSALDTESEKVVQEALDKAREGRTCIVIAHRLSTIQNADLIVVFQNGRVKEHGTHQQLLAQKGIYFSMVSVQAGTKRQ

For `COc1cc(/C=C/C(=O)OCCCCCN(C)CCCCCOC(=O)c2cc(OC)c(OC)c(OC)c2)cc(OC)c1OC`, the half-life at 1 µM in [1] and in data set [2] was above 4 h throughout.
Consider `COc1cc(/C=C/C(=O)OCCCN(C)CCCCCOC(=O)c2cc(OC)c(OC)c(OC)c2)cc(OC)c1OC`, for which the Stability result in data set [3] is on record as “Unstable”. The half-life at 1 µM was above 4 h in data set [1] and 0.683 h in data set [2].
For the compound `COc1cc(/C=C/C(=O)OCCCCCN(C)CCCOC(=O)c2cc(OC)c(OC)c(OC)c2)cc(OC)c1OC`, the half-life at 1 µM in data set [1] and in data set [2] was above 4 h throughout.
Take `CCOC(=O)C(C)c1cccc(C(=O)c2ccccc2)c1` (configuration not stated): in data set [2], the half-life at 1 µM was 1.78 h.
Turning to `COc1cc(/C=C/C(=O)OCCN(C)CCCCCCCOC(=O)c2cc(OC)c(OC)c(OC)c2)cc(OC)c1OC`, the half-life at 1 µM in data set [1] and in data set [2] was above 4 h in each case. In addition, in data set [4], the IC50 came to 70 nM. For the same compound, the Alpha max in data set [5] was 0.79.
Regarding `COc1cc(/C=C/C(=O)OCCCCCCCN(C)CCOC(=O)c2c3ccccc3cc3ccccc23)cc(OC)c1OC`, the half-life at 1 µM in data set [1] and in data set [2] was above 4 h in each case. Further, the IC50 in data set [4] came to 20 nM. For the same compound, in [5], the Alpha max is recorded as 0.98.
With `COc1cc(/C=C/C(=O)OCCCCCCN(C)CCCOC(=O)c2cc(OC)c(OC)c(OC)c2)cc(OC)c1OC`, the half-life at 1 µM in data set [1] and in [2] was above 4 h in each case. Further, the IC50 in data set [4] was 240 nM. Also, in data set [5], the Alpha max was 0.9.
As to `COc1cc(/C=C/C(=O)OCCN(C)CCCCCCCCOC(=O)c2c3ccccc3cc3ccccc23)cc(OC)c1OC`, the “inhibition (INH)” value in data set [6] and in data set [9] was “Not Active” each time. Also, the EC50 in data set [7] was 920 nM; in data set [8] it was 5100 nM. The half-life at 1 µM in [1] and in data set [2] was above 4 h in each case. In [4], the IC50 was determined as 40 nM. In addition, in data set [5], the Alpha max is 0.96.
Consider `COc1cc(/C=C/C(=O)OCCCCCCN(C)CCCCOC(=O)c2cc(OC)c(OC)c(OC)c2)cc(OC)c1OC`, for which the “inhibition (INH)” value in data set [6] is on record as “Active”; in data set [9], “Not Active”. Moreover, the results for the EC50 in [7] and in [8] were 200 nM and 16000 nM, respectively. Further, the half-life at 1 µM in data set [1] and in data set [2] was above 4 h throughout. In data set [4], the IC50 was determined as 10 nM. In [5], the Alpha max was found to be 0.99.
In the case of `COc1cc(/C=C/C(=O)OCCN(C)CCCCCCCCOC(=O)c2cc(OC)c(OC)c(OC)c2)cc(OC)c1OC`, the “inhibition (INH)” value in data set [6] and in [9] was “Not Active” each time. Further, the concentration giving a half-maximal response (EC50) is 220 nM in data set [7] and 4500 nM in data set [8]. Besides, the half-life at 1 µM in data set [1] and in data set [2] was above 4 h in each case. Further, the IC50 in data set [4] was determined as 40 nM. Further, the Alpha max in [5] was found to be 0.91.
For `COc1cc(/C=C/C(=O)OCCCCCN(C)CCCCOC(=O)c2cc(OC)c(OC)c(OC)c2)cc(OC)c1OC`, the half-life at 1 µM in data set [1] and in [2] was above 4 h each time. Also, the IC50 in data set [4] was found to be 100 nM. The Alpha max in data set [5] stood at 0.94.
As to `COc1cc(/C=C/C(=O)OCCCCN(C)CCCCCCOC(=O)c2cc(OC)c(OC)c(OC)c2)cc(OC)c1OC`, the Stability entry in [3] was “Unstable”. The half-life at 1 µM in data set [1] is above 4 h; in data set [2] it was 2.05 h. For the same compound, in data set [4], the IC50 was determined as 70 nM. Further, the Alpha max in data set [5] is recorded as 0.99.
For `COc1cc(/C=C/C(=O)OCCCCCCN(C)CCCOC(=O)c2c3ccccc3cc3ccccc23)cc(OC)c1OC`, the half-life at 1 µM in [1] and in data set [2] was above 4 h throughout. The IC50 in data set [4] was 30 nM. The Alpha max in [5] is recorded as 0.99.
As for `COc1cc(/C=C/C(=O)OCCN(C)CCCCCCOC(=O)c2cc(OC)c(OC)c(OC)c2)cc(OC)c1OC`, the half-life at 1 µM in data set [1] and in data set [2] was above 4 h throughout. Besides, the IC50 in data set [4] came to 460 nM. In [5], the Alpha max turned out to be 0.91.
For `COc1cc(/C=C/C(=O)OCCCCCCCCN(C)CCOC(=O)c2cc(OC)c(OC)c(OC)c2)cc(OC)c1OC`, the “inhibition (INH)” value in data set [6] and in [9] was “Not Active” in each case. For the same compound, the 50% effective concentration (EC50) in [7] was 300 nM; in [8], 3800 nM. The half-life at 1 µM in [1] and in data set [2] was above 4 h in each case. In data set [4], the IC50 was found to be 20 nM. The Alpha max in data set [5] came out at 0.93.
Regarding `COc1cc(/C=C/C(=O)OCCCCN(C)CCCCCOC(=O)c2c3ccccc3cc3ccccc23)cc(OC)c1OC`, the half-life at 1 µM in data set [1] and in data set [2] was above 4 h each time. Also, in data set [4], the IC50 was 40 nM. In addition, the Alpha max in data set [5] is 0.94.
In the case of `COc1cc(/C=C/C(=O)OCCCN(C)CCCCCCOC(=O)c2c3ccccc3cc3ccccc23)cc(OC)c1OC`, the half-life at 1 µM in data set [1] and in data set [2] was above 4 h in each case. Further, the IC50 in [4] is 40 nM. Besides, the Alpha max in data set [5] came to 0.92.
`COc1cc(/C=C/C(=O)OCCCN(C)CCCCCCCOC(=O)c2cc(OC)c(OC)c(OC)c2)cc(OC)c1OC`: in data set [3], the Stability entry is on record as “Unstable”. For the same compound, the figures for the half-life at 1 µM in [1] and in [2] were above 4 h and 0.75 h, respectively. Further, the IC50 in data set [4] was 80 nM. Further, in [5], the Alpha max is 0.97.
Consider `COc1cc(/C=C/C(=O)OCCCCCN(C)CCCCOC(=O)c2c3ccccc3cc3ccccc23)cc(OC)c1OC`, for which the half-life at 1 µM in data set [1] and in data set [2] was above 4 h throughout. In addition, the IC50 in data set [4] came out at 30 nM. Moreover, the Alpha max in [5] turned out to be 0.99.
For the compound `COc1cc(/C=C/C(=O)OCCCCCCN(C)CCOC(=O)c2cc(OC)c(OC)c(OC)c2)cc(OC)c1OC`, the half-life at 1 µM in data set [1] and in [2] was above 4 h in each case. In [4], the IC50 worked out at 190 nM. The Alpha max in data set [5] came out at 0.77.
Turning to `COc1cc(/C=C/C(=O)OCCCCCCN(C)CCOC(=O)c2c3ccccc3cc3ccccc23)cc(OC)c1OC`, the half-life at 1 µM in data set [1] and in data set [2] was above 4 h throughout. Further, in [4], the IC50 was determined as 40 nM. The Alpha max in [5] was found to be 0.94.
With `COc1cc(/C=C/C(=O)OCCCCCCCN(C)CCOC(=O)c2cc(OC)c(OC)c(OC)c2)cc(OC)c1OC`, the half-life at 1 µM in data set [1] and in data set [2] was above 4 h each time. In data set [4], the IC50 is 40 nM. For the same compound, the Alpha max in [5] turned out to be 0.99.
In the case of `COc1cc(/C=C/C(=O)OCCN(C)CCCCCCCOC(=O)c2c3ccccc3cc3ccccc23)cc(OC)c1OC`, the half-life at 1 µM in data set [1] and in [2] was above 4 h throughout. For the same compound, in data set [4], the IC50 amounted to 170 nM. In addition, in data set [5], the Alpha max amounted to 0.88.
As to `COc1cc(/C=C/C(=O)OCCN(C)CCCCCCOC(=O)c2c3ccccc3cc3ccccc23)cc(OC)c1OC`, the half-life at 1 µM in [1] and in [2] was above 4 h each time. For the same compound, the IC50 in data set [4] worked out at 200 nM. In addition, in data set [5], the Alpha max is reported as 0.79.
For `COc1cc(/C=C/C(=O)OCCCCCCCN(C)CCCOC(=O)c2c3ccccc3cc3ccccc23)cc(OC)c1OC`, the “inhibition (INH)” value in [6] and in data set [9] was “Not Active” throughout. Besides, the EC50 is 230 nM in data set [7] and 3900 nM in data set [8]. The half-life at 1 µM in data set [1] and in data set [2] was above 4 h throughout. Also, the IC50 in data set [4] is 10 nM. For the same compound, the Alpha max in data set [5] turned out to be 0.93.
Regarding `COc1cc(/C=C/C(=O)OCCCCCCCCN(C)CCOC(=O)c2c3ccccc3cc3ccccc23)cc(OC)c1OC`, the “inhibition (INH)” value in data set [6] and in data set [9] was “Not Active” in each case. In addition, the figures for the concentration for a half-maximal effect (EC50) in data set [7] and in [8] were 340 nM and 5400 nM, respectively. In addition, the half-life at 1 µM in [1] and in data set [2] was above 4 h each time. Also, the IC50 in data set [4] was 50 nM. In [5], the Alpha max worked out at 0.99.

Values taken from ChEMBL document CHEMBL4393665 (Eur J Med Chem, 2019).
